Here are results for three compounds from paper PMC10472104 (Clinical Cancer Research, 2023).

The structures appear in SMILES notation. Entries after “also recorded” stand apart in the source; their conditions may differ.

What all share (assay type): cell-based, human
One experiment relates to CHLA10 cells. In words: Cell-cycle analysis. Conditions: CHLA10 (Fig. 3B).
Another experiment has as its system γH2AX in CHLA10 cells. The experiment in a line: γH2AX expression by Western blotting. Conditions: CHLA10, 24 hours. (In general: In western blotting, separated proteins are transferred to a membrane and probed.)
For another experiment, the system named is TC32 cells. The experiment in a line: Cell-cycle analysis. The settings on record: TC32 (Fig. 3A).
A further experiment has as its system γH2AX in TC32 cells. In words: γH2AX expression by Western blotting. The settings on record: TC32, 24 hours. The procedure, abridged:
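Cells grown to 70–80% confluency in six-well plates, settled overnight, serum-starved 24 h, then given DMSO or increasing concentrations of test compound for 24 h. Lysates were transferred to nitrocellulose and blocked. Blots were probed overnight at 4°C with rabbit anti-phospho-H2AX (Ser139) and anti-total H2AX, then 1 h at room temperature with IRDye800CW anti-rabbit, and scanned on an Odyssey imager.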

Experiment [1] relates to γH2AX foci in CHLA10 cells. In words: γH2AX foci by immunofluorescence and confocal microscopy. The settings on record: CHLA10, increasing doses, 24 hours. The procedure, abridged:
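Cells were fixed in 4% paraformaldehyde 30 min at room temperature and permeabilized with 0.5% Triton-X. They were probed overnight at 4°C with rabbit anti-phospho-H2AX (Ser139), then Alexa Fluor 488 anti-rabbit, and DAPI-mounted. Foci were counted from confocal images.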

In experiment [2] the test system is TC32 and CHLA10 spheroids. The experiment in a line: 3D spheroid assays, comparison across both models. The settings on record: 4 days.

On to `O=C(CCCCCCC(=O)Nc1ccccc1)NO` [vorinostat], for which the cell-cycle arrest induced result with CHLA10 cells and with TC32 cells was “G0/G1 cell-cycle arrest” throughout. In addition, the “γH2AX expression with increasing doses” value in the experiment with γH2AX in CHLA10 cells and in the experiment with γH2AX in TC32 cells was “induced γH2AX expression in a dose-dependent manner” throughout. Further, in experiment [1], the γH2AX foci formation result was “milder DNA damage foci formation”.

With `O=C(c1cc(Cc2n[nH]c(=O)c3ccccc23)ccc1F)N1CCN(C(=O)C2CC2)CC1` [olaparib], the “γH2AX expression with increasing doses” value with γH2AX in CHLA10 cells and with γH2AX in TC32 cells was “induced γH2AX expression in a dose-dependent manner” in each case. In addition, the γH2AX foci formation result in experiment [1] was “dose-dependent γH2AX foci formation”.

Consider `Cn1ncnc1[C@H]1c2n[nH]c(=O)c3cc(F)cc(c23)N[C@@H]1c1ccc(F)cc1` [talazoparib], for which the “spheroid activity compared with kt-3283” value in experiment [2] is listed as “equivalent activity; also recorded: equivalent efficacy”.
